Screens (PubChem BioAssay)
This is a sample that favours compounds with a hit; in the whole collection about 5.9% have one here.
Pf Dd2 inh – P. falciparum Dd2 growth inhibition; SYBR Green, 72 h; stronger effect = lower value; activity change, % at 10 µM; actives 2.3% (n = 94,000); AID 1159554; in the data active = activity change below about -80%
IDH1 R132H inh – blocks human IDH1 R132H reductase activity | diaphorase/resazurin fluorescence, 60 min | inhibition, % at 10 µM | actives 0.18% (n = 70,000) | AID 624101; in the data active = inhibition above about 34%;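 note: 0% = DMSO and 100% = no enzyme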
Tcruzi prolif – inhibitors of T. cruzi proliferation; T. cruzi beta-gal in NIH3T3, GalScreen luminescence, 90 h; inhibition, % at 8.34 µM; actives 5.9% (n = 77,000);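 active = mean inhibition above about 93%, with at least 55% of replicates each passing it, limit read from the data, passing the limit was not always enough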
KDM4C inh – inhibitors of human demethylase GASC-1 KDM4C | GST-KDM4C 2-372, H3K9me3 peptide, LANCE TR-FRET | Q9H3R0 | actives 0.15% (n = 96,000) | inhibition, % at 12.5 µM;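 active = mean replicate inhibition above about 25%, with at least 55% of replicates also reaching it, limit read from the data, passing the limit was not always enough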
Target sequence (Q9H3R0 2-372 limits assumed): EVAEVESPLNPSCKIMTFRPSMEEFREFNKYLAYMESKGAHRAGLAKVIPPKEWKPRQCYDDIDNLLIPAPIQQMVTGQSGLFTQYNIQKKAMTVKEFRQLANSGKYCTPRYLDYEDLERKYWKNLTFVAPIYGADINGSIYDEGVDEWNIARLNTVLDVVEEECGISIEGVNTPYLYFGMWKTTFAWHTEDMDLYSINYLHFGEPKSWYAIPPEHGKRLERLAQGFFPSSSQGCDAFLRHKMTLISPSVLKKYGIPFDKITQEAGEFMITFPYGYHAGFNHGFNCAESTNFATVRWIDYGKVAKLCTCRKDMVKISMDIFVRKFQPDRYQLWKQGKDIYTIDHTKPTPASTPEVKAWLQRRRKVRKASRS
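Test system – GST-tagged GASC-1 (JMJD2C) catalytic fragment, aa 2-372 · Medium – HEPES buffer, pH 7.5, plus ascorbate · Reagent – H3K9me3 peptide with Fe(II)/2OG · Compound – one test concentration per compound · Timing – 30 min reaction, 60 min detection, RT · Technique – TR-FRET with Eu antibody and ULight streptavidin, EDTA stop · Read-out basis – inhibition from TR-FRET ratio decrease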
Starred values were filed as active, the others as inactive.

For Cc1cc(C)c(C#N)c(SCCS(=O)(=O)c2nc3ccccc3s2)n1 the results were IDH1 R132H inh 0.
C[C@@H]1CCCCO[C@@H](CN(C)Cc2ccc3c(c2)OCO3)[C@H](C)CN([C@H](C)CO)C(=O)c2cc(NC(=O)Cc3ccccc3)ccc2O1 was read as Pf Dd2 inh -61, Tcruzi prolif 63 and KDM4C inh 0.
Screening COc1cccc(S(=O)(=O)N(C)C[C@@H]2OCc3ccccc3-c3c(n(C)c4ccccc34)C(=O)N([C@H](C)CO)C[C@@H]2C)c1 returned Pf Dd2 inh -89*, Tcruzi prolif 74 and KDM4C inh -4.
`COc1ccc(C#Cc2ccc3c(c2)[C@@H]2[C@@H](CCN2C(=O)C2CCCC2)[C@H](CO)N3)cc1` gave Pf Dd2 inh -84* and KDM4C inh 3.
COc1ccccc1C(=O)N1CCN(c2ccc([N+](=O)[O-])c(NCc3cccnc3)c2)CC1 was read as IDH1 R132H inh 0.
Screening C[C@H](CO)N1C[C@H](C)[C@H](CN(C)Cc2ccc(C(=O)Nc3ccccc3N)cc2)Oc2c(NS(=O)(=O)c3ccc(Cl)cc3)cccc2C1=O returned Pf Dd2 inh -89*, IDH1 R132H inh 0 and KDM4C inh 0.
CN(c1cccc(NC(=O)c2ccc(NS(=O)(=O)c3ccccc3)cc2)c1)S(C)(=O)=O was read as IDH1 R132H inh 0.
For COc1ccc2c3c(n(C)c2c1)[C@@H](CO)N(C(=O)C1CCC1)CC31CCN(C(=O)Nc2cccc(F)c2)CC1 the results were Pf Dd2 inh -86* and KDM4C inh -1.
`COC(=O)C[C@H]1C[C@H]2c3cc(N(C)C)ccc3O[C@H]2[C@@H](CO)O1` gave Pf Dd2 inh -1, IDH1 R132H inh -11, Tcruzi prolif -38 and KDM4C inh 36*.
For C[C@@H]1CCCCO[C@@H](CN(C)CC2CCCCC2)[C@H](C)CN([C@H](C)CO)C(=O)c2cc(NC(=O)Nc3ccccc3)ccc2O1 the results were Pf Dd2 inh -84*, IDH1 R132H inh 0, Tcruzi prolif 94 and KDM4C inh -1.
For C[C@@H]1CN([C@H](C)CO)C(=O)c2cccc(NC(=O)c3nc4ccccc4s3)c2O[C@H]1CN(C)Cc1ccc(C(F)(F)F)cc1 the results were Pf Dd2 inh -77, Tcruzi prolif 96 and KDM4C inh -1.
For C[C@@H]1CN([C@@H](C)CO)C(=O)Cc2cc(NC(=O)Nc3ccccc3)ccc2O[C@H]1CN(C)CC1CC1 the results were Pf Dd2 inh -87*, IDH1 R132H inh -2 and Tcruzi prolif -21.
Screening O=S(=O)(c1cccs1)N1CCCCN2[C@@H](CO)[C@@H](c3ccc(C4=CCCCC4)cc3)[C@@H]2C1 returned Pf Dd2 inh -63 and Tcruzi prolif 76.
For CCS(=O)(=O)N1CCC2(CC1)CN(C(=O)Nc1cccc(F)c1)[C@H](CO)c1c2c2ccc(OC)cc2n1C the results were Pf Dd2 inh -88* and KDM4C inh -1.
`COc1ccc2c3c(n(C)c2c1)[C@@H](CO)N(C(=O)Nc1ccc(F)cc1)CC31CN(Cc2ccccc2F)C1` gave Pf Dd2 inh -88* and KDM4C inh -1.
For COC(=O)CCCCCCC(=O)N/N=C\c1cccnc1Br the results were IDH1 R132H inh 0.
COc1ccccc1NC(=O)N1CCCCN2[C@@H](CO)[C@H](c3ccc(C#CC4CCCC4)cc3)[C@@H]2C1 was read as Pf Dd2 inh -83*, Tcruzi prolif -3 and KDM4C inh -1.
Screening CC(C)NC(=O)Nc1cccc2c1O[C@H](CN(C)Cc1ccc(Oc3ccccc3)cc1)[C@H](C)CN([C@@H](C)CO)C2=O returned Pf Dd2 inh -71, IDH1 R132H inh -1, Tcruzi prolif 54 and KDM4C inh -1.
`Cc1ccc(S(=O)(=O)N(C)C[C@H]2OCc3ccccc3-c3c(n(C)c4ccccc34)C(=O)N([C@H](C)CO)C[C@@H]2C)cc1` gave Pf Dd2 inh -88*, Tcruzi prolif 77 and KDM4C inh -5.
